Read-outs that look alike come from different tables or passages of the source.
What was measured:
[1] = system: OVCA432 ovarian cancer cells; assay: Proliferation assay; format: cell-based, human; conditions: read-out: IC50 (μM) OVCA432
[2] = system: SKOV3 ovarian cancer cells; assay: Proliferation assay; format: cell-based, human; conditions: read-out: IC50 (μM) SKOV3
OVCA432 cells [3] = assay: DAPI staining for apoptotic cells, OVCA432; format: cell-based, human; conditions: OVCA432, 24 hrs; 50 μM LiCl, 5 μM 9ING41, 25 μM SB216763; vs DMSO
In short: (§1)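 OVCA432 grown in supplemented MEM and SKOV3 in McCoy's 5A, both with 10% FBS, at 37 °C, 5% CO2. Cells plated at 5 × 10^4 per chamber-slide well and left to attach overnight. Exposed one day to test compound or 0.1% DMSO, then fixed in 4% paraformaldehyde and mounted in DAPI medium. Nuclei with condensed DNA or […] fragmentation counted in 3 fields (20× objective), triplicate experiments.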

SKOV3 cells [4] = assay: DAPI staining for apoptotic cells, SKOV3; format: cell-based, human; conditions: SKOV3, 24 hrs; 5 μM 9ING41; vs DMSO
In short: as §1

OVCA432 cells [5] = assay: TUNEL staining, OVCA432; format: cell-based, human; conditions: OVCA432, 24 hours, 5 μM 9ING41; vs DMSO
In short: (§2)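 Cells plated at 5 × 10^4 per chamber-slide well, attached overnight at 37 °C, then treated 24 h with test compound or 0.1% DMSO. Fixed in 4% paraformaldehyde. Stained with a colorimetric TUNEL kit per manufacturer. Brown TUNEL-positive cells counted in 3 fields imaged with a 20× objective, from triplicate experiments.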

SKOV3 cells [6] = assay: TUNEL staining, SKOV3; format: cell-based, human; conditions: SKOV3, 24 hours, 5 μM 9ING41; vs DMSO
In short: as §2

OVCA432 cells [7] = assay: Western blot of cell lysates, OVCA432; format: cell-based, human; conditions: for Cleaved PARP protein expression / Cleaved caspase-3 protein expression: OVCA432, 24 hours, 50 μM LiCl, 5 μM 9ING41, 25 μM SB216763
In short: (§3)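 Lysates taken after 24 h treatment with test compound or 0.1% DMSO, in Tris-HCl pH 7.6/NaCl/NP-40/deoxycholate/SDS buffer with protease and phosphatase inhibitors, protein equalised by BCA. Run on reducing 10% Bis-Tris gels and transferred to PVDF. Blocked in 5% milk TBS-T; cleaved caspase-3 in 5% BSA PBS-0.5% tween; cyclin D1 in 5% BSA TBS-T. Probed with rabbit primaries (total GSK3β, actin as controls) and HRP anti-rabbit, detected by chemiluminescence. Densitometry from triplicate blots.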

SKOV3 cells [8] = assay: Western blot of cell lysates, SKOV3; format: cell-based, human; conditions: for Cleaved PARP protein expression / Cleaved caspase-3 protein expression: SKOV3, 24 hours, 50 μM LiCl, 5 μM 9ING41, 25 μM SB216763
In short: as §3

[9] = Bioavailability and plasma pharmacokinetics; format: in vivo, Sprague-Dawley rats; conditions: rat
In short: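 Male Sprague-Dawley rats dosed at 10 mg/kg iv and 400 mg/kg po. Blood drawn into EDTA (n=3), kept on ice and processed within 30 min. Plasma spun at 2–8 °C for 15 min and stored at -80 °C. Acetonitrile with 100 ng/ml hexylnicotinate internal standard added, then vortexed and centrifuged at 18000g. Supernatant run by LC-MS/MS. Non-compartmental PK analysis.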

[10] = Range-finding toxicity study; conditions: rats, oral, 8 days observation
[11] = system: SKOV3 ovarian cancer cells; conditions: cited from earlier work
SKOV3 xenograft = conditions: drugs and cells mixed before subcutaneous injection; cited from earlier work
[12] = OVCA432 cells, 4 days (96 hours), concentration required to kill 50% of the cells
[13] = SKOV3 cells, 4 days (96 hours), concentration required to kill 50% of the cells

Cn1cc(C2=C(c3coc4ccc(F)cc34)C(=O)NC2=O)c2cc3c(cc21)OCO3 [9-ING-41]
IC50 [1, 12]: 11.2 µM
IC50 [2, 13]: 10.5 µM
Induction of apoptosis (DAPI) (OVCA432 cells [3]): induced apoptosis
Induction of apoptosis (DAPI) (SKOV3 cells [4]): induced apoptosis
Apoptosis (TUNEL-positive cells) (OVCA432 cells [5]): significantly increased apoptosis
Apoptosis (TUNEL-positive cells) (SKOV3 cells [6]): significantly increased apoptosis
Phosphorylation of GSK3β ser9 (normalized to total GSK3β) (OVCA432 cells [7]; OVCA432, 5 μM 9ING41, 24 hours): increased phosphorylation
Phosphorylation of glycogen synthase (OVCA432 cells [7]; OVCA432, 5 μM 9ING41, 24 hours): significantly inhibited
Cleaved PARP protein expression (OVCA432 cells [7]): cleaved product of PARP was detected
Cleaved caspase-3 protein expression (OVCA432 cells [7]): increase in cleaved caspase-3
Cyclin D1 expression (SKOV3 cells [8]; SKOV3, 5 μM 9ING41, 24 hours): increased
Phosphorylation of GSK3β ser9 (normalized to total GSK3β) (SKOV3 cells [8]; SKOV3, 5 μM 9ING41, 24 hours): increased phosphorylation
Phosphorylation of glycogen synthase (SKOV3 cells [8]; SKOV3, 5 μM 9ING41, 24 hours): significantly inhibited
Cleaved PARP protein expression (SKOV3 cells [8]): cleaved product of PARP was detected
Cleaved caspase-3 protein expression (SKOV3 cells [8]): increase in cleaved caspase-3
AUC (area under the concentration-time curve) ([9]; iv 10 mg/kg): 2740 ng·h/mL
CL (systematic clearance) ([9]; iv 10 mg/kg): 61.5 mL/min/kg
Co (plasma concentration at T = 0) ([9]; iv 10 mg/kg): 1390 ng/mL
T1/2 (apparent elimination half-life) ([9]; iv 10 mg/kg): 4.85 h
V (volume of distribution) ([9]; iv 10 mg/kg): 26.2 L/kg
Elimination half-life ([9]; iv 10 mg/kg and po 400 mg/kg): 4.0 to 4.85 h
Volumes of distribution ([9]; iv 10 mg/kg and po 400 mg/kg): ≥ 26 L/kg
Plasma level C ([9]; iv 10 mg/kg, 0.083 h): 1390 ng/mL
Plasma level C ([9]; iv 10 mg/kg, 0.167 h): 1410 ng/mL
Plasma level C ([9]; iv 10 mg/kg, 0.5 h): 1190 ng/mL
Plasma level C ([9]; iv 10 mg/kg, 1 h): 690 ng/mL
Plasma level C ([9]; iv 10 mg/kg, 2 h): 367 ng/mL
Plasma level C ([9]; iv 10 mg/kg, 4 h): 139 ng/mL
Plasma level C ([9]; iv 10 mg/kg, 6 h): 77 ng/mL
Plasma level C ([9]; iv 10 mg/kg, 8 h): 41 ng/mL
Plasma level C ([9]; iv 10 mg/kg, 24 h): 6.7 ng/mL
AUC (area under the concentration-time curve) ([9]; po 400 mg/kg): 4950 ng·h/mL
CL (systematic clearance) ([9]; po 400 mg/kg): 2210 mL/min/kg
T1/2 (apparent elimination half-life) ([9]; po 400 mg/kg): 4.0 h
V (volume of distribution) ([9]; po 400 mg/kg): 810 L/kg
F (bioavailability) ([9]; po 400 mg/kg vs iv 10 mg/kg): 4.5%
Plasma level C ([9]; po 400 mg/kg, 0.083 h): 4.7 ng/mL
Plasma level C ([9]; po 400 mg/kg, 0.167 h): 18.2 ng/mL
Plasma level C ([9]; po 400 mg/kg, 0.5 h): 156 ng/mL
Plasma level C ([9]; po 400 mg/kg, 1 h): 540 ng/mL
Plasma level C ([9]; po 400 mg/kg, 2 h): 820 ng/mL
Plasma level C ([9]; po 400 mg/kg, 4 h): 934 ng/mL
Plasma level C ([9]; po 400 mg/kg, 6 h): 340 ng/mL
Plasma level C ([9]; po 400 mg/kg, 8 h): 123 ng/mL
Plasma level C ([9]; po 400 mg/kg, 24 h): 8.3 ng/mL
Maximum tolerated dose (MTD) [10]: greater than 500 mg/kg

COc1cccc2c(C3=C(c4cn(C)c5cc(Cl)c(F)cc45)C(=O)NC3=O)coc12 [9-ING-87]
IC50 [1, 12]: 10.7 µM
IC50 [2, 13]: 42.7 µM

[Cl-].[Li+] [LiCl, Lithium chloride, reference compound]
Induction of apoptosis (DAPI) (OVCA432 cells [3]): induced apoptosis
Cleaved PARP protein expression (OVCA432 cells [7]): absence
Cleaved caspase-3 protein expression (OVCA432 cells [7]): absence
Cleaved PARP protein expression (SKOV3 cells [8]): absence
Cleaved caspase-3 protein expression (SKOV3 cells [8]): absence
Growth inhibition of SKOV3 [11]: growth inhibited
SKOV3 tumor growth (SKOV3 xenograft): significantly slow SKOV3 tumor growth

Cn1cc(C2=C(c3ccc(Cl)cc3Cl)C(=O)NC2=O)c2ccccc21 [SB216763, reference compound]
IC50 ([1]; Homo sapiens, OVCA432, 96 h): > 50 µM
IC50 ([2]; Homo sapiens, SK-OV-3, 96 h): > 50 µM
Induction of apoptosis (DAPI) (OVCA432 cells [3]): induced apoptosis
Cleaved PARP protein expression (OVCA432 cells [7]): absence
Cleaved caspase-3 protein expression (OVCA432 cells [7]): absence
Cleaved PARP protein expression (SKOV3 cells [8]): absence
Cleaved caspase-3 protein expression (SKOV3 cells [8]): absence
Growth inhibition of SKOV3 [11]: growth inhibited
